These results are taken from ChEMBL document CHEMBL3414429, “3,4-diaminobenzoic acid derivatives as inhibitors of the oxytocinase subfamily of M1 aminopeptidases with immune-regulating properties” (J Med Chem, 2015).

Structures are written as SMILES. Activity calls are given as the source filed them. The rule behind the calls is not given here.

Assay [1] concerns the target T1, Endoplasmic reticulum aminopeptidase 1 (Homo sapiens, UniProt Q9NZ08). Description: Inhibition of human recombinant ERAP1 expressed in baculovirus infected […] using L-leucine-7-amido-4-methyl coumarin as substrate up to 100 uM after 5 to 10 mins by fluorescence assay. A digest of the protocol: (§1)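 Recombinant human enzymes made in baculovirus-infected Hi5 cells, kept in 10 mM HEPES pH 7, 100 mM NaCl, 10% glycerol. ERAP1 30 nM, ERAP2 6 nM or IRAP 6 nM with 50 μM substrate (L-AMC for ERAP1 and IRAP, R-AMC for ERAP2) and varied inhibitor. Fluorescence rise followed at ex 380/em 460; IC50 from fit of activity against inhibitor concentration.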

The target of assay [2] is T2, Endoplasmic reticulum aminopeptidase 2 (Homo sapiens, UniProt Q6P179). Nature of the assay: Inhibition of human recombinant ERAP2 expressed in baculovirus infected cabbage looper ovary Hi5 cells using L-arginyl-7-amido-4-methyl coumarin as substrate up to 100 uM after 5 to 10 mins by fluorescence assay. The note with it: BTI-TN-5B1-4. Put shortly: as §1
Assay [3] concerns the target Leucyl-cystinyl aminopeptidase (Homo sapiens, UniProt Q9UIQ6). Description: Inhibition of human recombinant IRAP expressed in baculovirus infected cabbage looper ovary Hi5 cells using L-leucine-7-amido-4-methyl coumarin as substrate after 5 to 10 mins by fluorescence assay. Details: species or system Female gonad, BTI-TN-5B1-4.
The target in assay [4] is T3, Endoplasmic reticulum aminopeptidase 1 (Mus musculus) (UniProt Q9EQH2).
T3 sequence (whole entry): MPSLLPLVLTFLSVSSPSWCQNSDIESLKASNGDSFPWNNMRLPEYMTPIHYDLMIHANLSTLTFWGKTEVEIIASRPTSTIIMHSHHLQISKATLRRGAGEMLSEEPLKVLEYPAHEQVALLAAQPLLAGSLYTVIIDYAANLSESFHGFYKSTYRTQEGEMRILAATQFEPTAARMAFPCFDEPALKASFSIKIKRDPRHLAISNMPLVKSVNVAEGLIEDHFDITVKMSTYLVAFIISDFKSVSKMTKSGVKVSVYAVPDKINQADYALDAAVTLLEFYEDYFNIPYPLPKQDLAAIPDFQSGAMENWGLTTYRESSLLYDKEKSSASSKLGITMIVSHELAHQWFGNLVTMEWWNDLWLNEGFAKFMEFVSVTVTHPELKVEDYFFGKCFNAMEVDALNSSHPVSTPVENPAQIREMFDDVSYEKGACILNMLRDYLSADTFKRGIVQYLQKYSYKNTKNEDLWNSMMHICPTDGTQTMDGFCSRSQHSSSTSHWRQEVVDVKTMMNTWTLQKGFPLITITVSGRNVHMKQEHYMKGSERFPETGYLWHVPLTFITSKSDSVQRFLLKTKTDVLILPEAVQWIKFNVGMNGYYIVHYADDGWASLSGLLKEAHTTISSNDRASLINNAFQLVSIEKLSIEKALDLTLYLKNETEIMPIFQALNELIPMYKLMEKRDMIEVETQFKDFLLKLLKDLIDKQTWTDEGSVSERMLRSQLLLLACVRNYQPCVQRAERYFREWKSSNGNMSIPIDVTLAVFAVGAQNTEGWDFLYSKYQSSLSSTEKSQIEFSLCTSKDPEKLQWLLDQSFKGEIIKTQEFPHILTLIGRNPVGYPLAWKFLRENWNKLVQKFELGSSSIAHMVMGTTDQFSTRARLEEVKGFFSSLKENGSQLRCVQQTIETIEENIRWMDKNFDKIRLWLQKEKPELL
Description: Inhibition of ERAP1 in mouse RAW264.7 cells assessed as reduction in interferon-gamma/LPS-induced phagocytosis after 24 hrs by fluorescent latex beads internalization assay. Type of assay: cell-based. A digest of the protocol:
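RAW264.7 cells in RPMI 1640/10% FBS, seeded 2×10^4/well for 24 h. Activated with IFN-γ (100 IU/mL) plus LPS (1 μg/mL) with or without inhibitor at various concentrations. FITC-IgG latex beads given in 1% FBS medium for 24 h at 37 °C. Uptake read as fluorescence (ex 485/em 535) after PBS washes; ED50 from curve fit.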

The test system of assay [5] is Insulin-regulated aminopeptidase, Lnpep (Mus musculus). Nature of the assay: Inhibition of IRAP in mouse BMDC assessed as blockade of cross-presentation by measuring IL-2 level incubated for 1 day followed by compound wash out and incubated for 6 hrs with yeast cells expressing surface ovalbumin measured 20 hrs post CD8+ T cell-induction by sandwich ELISA method.
Assay [6] concerns T-cell. Nature of the assay: Blockade of cross-presentation in mouse IRAP-deficient BMDC assessed as IL-2 level incubated for 1 day […] and incubated for 6 hrs with yeast cells expressing surface ovalbumin measured 20 hrs post CD8+ T cell-induction by sandwich ELISA method. Type of assay: functional, cell-based. Put shortly: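 BMDCs from wild-type or IRAP knockout mice, grown 7 days from bone-marrow progenitors in IMDM/10% FCS with GM-CSF-containing J558 supernatant. Inhibitor added day 6 and kept through all steps. Day 7: serial dilutions of surface-ovalbumin yeast for 6 h, then OT-I lymph-node CD8+ T cells (T/BMDC 1.5:1) for 20 h. Supernatant IL-2 by sandwich ELISA; glutaraldehyde-fixed BMDC background subtracted; duplicate wells.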

The target of assay [7] is T2, Endoplasmic reticulum aminopeptidase 2. Nature of the assay: Inhibition of human recombinant ERAP2 expressed in baculovirus infected cabbage looper ovary Hi5 cells using L-arginyl-7-amido-4-methyl coumarin as substrate after 5 to 10 mins by fluorescence assay. Also on record: species or system Female gonad, BTI-TN-5B1-4.
For assay [8], the target named is T1, Endoplasmic reticulum aminopeptidase 1. Nature of the assay: Inhibition of human recombinant ERAP1 expressed in baculovirus infected Sf9 cells using L-leucine-7-amido-4-methyl coumarin as substrate after 5 to 10 mins by fluorescence assay.

T2 sequence (Q6P179 whole entry): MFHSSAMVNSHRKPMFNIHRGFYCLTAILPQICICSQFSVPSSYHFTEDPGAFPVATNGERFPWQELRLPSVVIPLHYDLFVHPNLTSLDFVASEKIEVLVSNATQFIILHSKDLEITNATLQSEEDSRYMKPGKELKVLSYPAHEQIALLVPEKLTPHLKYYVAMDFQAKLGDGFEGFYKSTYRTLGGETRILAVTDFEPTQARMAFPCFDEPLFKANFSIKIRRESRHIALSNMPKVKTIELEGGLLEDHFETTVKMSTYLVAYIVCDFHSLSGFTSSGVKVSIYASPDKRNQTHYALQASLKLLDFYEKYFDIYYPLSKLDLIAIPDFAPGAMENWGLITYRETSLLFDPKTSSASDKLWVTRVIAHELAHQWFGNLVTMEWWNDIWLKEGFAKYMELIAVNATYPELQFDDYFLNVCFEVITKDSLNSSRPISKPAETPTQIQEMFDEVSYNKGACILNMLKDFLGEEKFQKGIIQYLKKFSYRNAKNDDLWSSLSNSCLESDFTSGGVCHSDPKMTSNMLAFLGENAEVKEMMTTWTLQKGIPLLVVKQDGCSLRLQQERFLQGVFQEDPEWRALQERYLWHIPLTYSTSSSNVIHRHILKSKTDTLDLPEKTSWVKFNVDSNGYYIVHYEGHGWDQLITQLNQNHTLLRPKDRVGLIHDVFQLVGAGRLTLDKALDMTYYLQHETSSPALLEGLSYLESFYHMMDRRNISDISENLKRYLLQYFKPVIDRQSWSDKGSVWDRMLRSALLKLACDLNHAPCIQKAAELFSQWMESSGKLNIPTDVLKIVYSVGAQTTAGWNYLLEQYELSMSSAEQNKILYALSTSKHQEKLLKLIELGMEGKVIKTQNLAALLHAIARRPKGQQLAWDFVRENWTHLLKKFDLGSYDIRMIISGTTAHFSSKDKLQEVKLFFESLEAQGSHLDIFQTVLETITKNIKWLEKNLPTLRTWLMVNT
Chain of Leucyl-cystinyl aminopeptidase (Q9UIQ6 whole entry): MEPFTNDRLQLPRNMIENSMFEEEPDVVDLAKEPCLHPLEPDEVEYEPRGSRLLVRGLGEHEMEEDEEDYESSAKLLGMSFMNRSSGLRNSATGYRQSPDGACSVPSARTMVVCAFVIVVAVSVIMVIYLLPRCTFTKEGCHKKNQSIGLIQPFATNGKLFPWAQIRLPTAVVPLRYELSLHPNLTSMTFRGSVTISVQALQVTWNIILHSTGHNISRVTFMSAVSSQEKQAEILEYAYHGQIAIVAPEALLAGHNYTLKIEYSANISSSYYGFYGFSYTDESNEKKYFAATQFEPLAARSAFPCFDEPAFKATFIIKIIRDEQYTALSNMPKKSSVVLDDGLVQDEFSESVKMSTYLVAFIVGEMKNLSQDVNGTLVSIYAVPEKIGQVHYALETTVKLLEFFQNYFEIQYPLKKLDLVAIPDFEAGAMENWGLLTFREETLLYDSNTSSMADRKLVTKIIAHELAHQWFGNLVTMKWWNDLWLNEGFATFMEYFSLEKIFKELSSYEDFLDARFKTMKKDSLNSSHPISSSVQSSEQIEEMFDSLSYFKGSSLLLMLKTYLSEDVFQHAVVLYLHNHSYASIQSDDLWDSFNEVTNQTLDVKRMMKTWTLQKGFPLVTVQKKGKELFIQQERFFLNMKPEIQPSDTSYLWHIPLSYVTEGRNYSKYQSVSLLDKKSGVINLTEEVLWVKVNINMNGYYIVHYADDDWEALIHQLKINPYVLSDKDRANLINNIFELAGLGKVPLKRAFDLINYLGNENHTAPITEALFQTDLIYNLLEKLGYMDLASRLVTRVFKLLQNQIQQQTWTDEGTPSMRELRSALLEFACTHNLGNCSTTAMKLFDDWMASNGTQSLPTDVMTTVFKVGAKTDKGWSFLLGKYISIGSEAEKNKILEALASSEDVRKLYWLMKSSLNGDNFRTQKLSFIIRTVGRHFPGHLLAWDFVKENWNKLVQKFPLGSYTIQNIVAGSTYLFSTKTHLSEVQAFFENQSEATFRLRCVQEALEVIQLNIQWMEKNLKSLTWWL
T1 sequence (Q9NZ08 whole entry): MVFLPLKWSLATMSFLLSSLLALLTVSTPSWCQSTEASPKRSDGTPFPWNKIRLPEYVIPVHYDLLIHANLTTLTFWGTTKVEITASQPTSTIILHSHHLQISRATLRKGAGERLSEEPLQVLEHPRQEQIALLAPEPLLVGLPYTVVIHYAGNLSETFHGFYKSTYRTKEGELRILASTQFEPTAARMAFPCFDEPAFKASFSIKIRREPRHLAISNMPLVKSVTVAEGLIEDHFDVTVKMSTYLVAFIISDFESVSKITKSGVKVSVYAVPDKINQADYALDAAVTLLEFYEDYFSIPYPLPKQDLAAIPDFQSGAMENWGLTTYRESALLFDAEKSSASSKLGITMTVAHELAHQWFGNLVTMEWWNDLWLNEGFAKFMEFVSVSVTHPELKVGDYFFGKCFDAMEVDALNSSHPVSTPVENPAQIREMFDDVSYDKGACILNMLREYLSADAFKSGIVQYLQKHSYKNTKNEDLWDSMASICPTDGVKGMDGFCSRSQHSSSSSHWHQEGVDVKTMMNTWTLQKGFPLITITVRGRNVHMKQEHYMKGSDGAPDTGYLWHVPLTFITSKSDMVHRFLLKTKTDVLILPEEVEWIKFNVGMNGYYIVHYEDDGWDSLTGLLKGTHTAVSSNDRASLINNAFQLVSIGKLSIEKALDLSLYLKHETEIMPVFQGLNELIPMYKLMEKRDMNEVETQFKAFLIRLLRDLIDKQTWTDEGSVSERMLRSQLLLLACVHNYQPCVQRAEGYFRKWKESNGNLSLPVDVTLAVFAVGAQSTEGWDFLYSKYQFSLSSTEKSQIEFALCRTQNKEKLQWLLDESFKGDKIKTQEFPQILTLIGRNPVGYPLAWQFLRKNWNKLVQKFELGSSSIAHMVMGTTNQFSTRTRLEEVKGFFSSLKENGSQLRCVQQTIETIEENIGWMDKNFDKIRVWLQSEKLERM

`NCCC[C@H](NC(=O)c1ccc(N)c(NC(=O)[C@@H](N)CCc2ccccc2)c1)C(=O)O`: the inhibition entry in assay [1] and in assay [2] was “inactive” throughout. In addition, the half-inhibitory concentration (IC50) in assay [3] was more than 100 µM.
Take `COC(=O)[C@H](Cc1ccc(O)cc1)NC(=O)c1ccc(N)c(NC(=O)[C@@H](N)CCCNC(=N)N)c1`: in assay [4], the ED50 amounted to 3 µM and the inhibition result was “Dose-dependent effect”.
On to `CCCC[C@H](N)C(=O)Nc1cc(C(=O)N[C@@H](Cc2c[nH]c3ccccc23)C(=O)OCc2ccccc2)ccc1N`, for which, in assay [5], the ED50 is 0.0065 µM and the inhibition result was “Dose-dependent effect”. Besides, the outcome in assay [6] was inactive. Moreover, in assay [4], the ED50 came out at 0.56 µM and the inhibition result is “Dose-dependent effect”.
As to `CCCC[C@H](N)C(=O)Nc1cc(C(=O)N[C@H](C(=O)O)C(C)C)ccc1N`, in assay [1], the inhibition result is “inactive”. In addition, in assay [3], the IC50 was more than 100 µM.
For the molecule `COC(=O)[C@H](CCCCN)NC(=O)c1ccc(NC(=O)[C@@H](N)CC(C)C)c(N)c1`, the inhibition entry in assay [1] and in assay [2] was “inactive” in each case. The IC50 in assay [3] was more than 100 µM.
`CCCC[C@H](N)C(=O)Nc1cc(C(=O)N[C@@H](CCCCN)C(=O)OC)ccc1N`: the IC50 in assay [3] was more than 100 µM.
For `CCCC[C@H](N)C(=O)Nc1ccc(C(=O)N[C@H](C(=O)O)C(C)C)cc1N`, the inhibition result in assay [1] is “inactive”. In assay [3], the IC50 came to 3.9 µM.
As for `CCCC[C@H](N)C(=O)Nc1cc(C(=O)N[C@H](C(=O)OCc2ccccc2)C(C)C)ccc1N`, the IC50 in assay [7] and in assay [8] was more than 100 µM in each case. In assay [4], the ED50 entry is “inactive”.
With `COC(=O)[C@H](CCCCN)NC(=O)c1ccc(N)c(NC(=O)[C@@H](N)CCc2ccccc2)c1`, in assay [4], the ED50 was found to be 0.97 µM and the inhibition result is “Dose-dependent effect”.
